Measurements: ChEMBL document CHEMBL1122913, “Novel dopamine receptor agonists and antagonists with preferential action on autoreceptors” (1985)
Activity calls are given as the source filed them. No cut-off for these calls is given here.

Assays:
Rattus norvegicus [1] = organism: Rattus norvegicus; assay: Locomotor activity after reserpine pretreatment in rat; format: functional
Method in brief: (§1)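 Rats received reserpine 10 mg/kg ip 6 h and DL-α-methyl-p-tyrosine methyl ester 250 mg/kg ip 1 h before, then test drug sc immediately before the session. Photocell counts accumulated over 30 min, mean ± SEM, n = 4-9; t test vs saline controls. Haloperidol 0.3 mg/kg ip 30 min before test drug used for blockade.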

Rattus norvegicus [2] = organism: Rattus norvegicus; assay: Locomotor activity after no pretreatment in rat at low-dose region expressed as percent of saline control; Inactive; format: functional, organism-based
Rattus norvegicus [3] = assay: Effective dose against DOPA accumulation in rat brain limbic region after reserpine pretreatment by subcutaneous administration; format: functional; settings: sc
Method in brief: (§2)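 Male Sprague-Dawley rats (200-300 g), reserpine 5 mg/kg ip 18 h, test drug sc 60 min, and NSD 1015 100 mg/kg ip 30 min before death; saline controls. Limbic and striatal DOPA measured by HPLC-electrochemical detection. ED50 is the dose giving half-maximal decrease of DOPA formation, estimated from 4-7 dose levels (n = 3); controls = 100%.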

Rattus norvegicus [4] = assay: Effective dose against DOPA accumulation in rat brain limbic region after no pretreatment by subcutaneous administration; No significant effect of 16 mg/kg subcutaneous administration; format: functional, organism-based; parameters: dose 16 mg/kg
Rattus norvegicus [5] = organism: Rattus norvegicus; assay: Locomotor activity after no pretreatment in rat at high-dose region expressed as percent of saline control; Inactive; format: functional, organism-based
Rattus norvegicus [6] = assay: Effective dose against DOPA accumulation in rat brain striatal region after no pretreatment by subcutaneous administration; No significant effect of 16 mg/kg subcutaneous administration; format: functional, organism-based; parameters: dose 16 mg/kg
Rattus norvegicus [7] = assay: Effective dose against DOPA accumulation in rat brain striatal region after reserpine pretreatment by subcutaneous administration; format: functional; settings: sc; method in brief: as §2
Rattus norvegicus [8] = organism: Rattus norvegicus; assay: Locomotor activity after reserpine pretreatment in rat(p<0.001); format: functional; method in brief: as §1
Rattus norvegicus [9] = organism: Rattus norvegicus; assay: Locomotor activity after no pretreatment in rat at low-dose region expressed as percent of saline control; format: functional
Rattus norvegicus [10] = organism: Rattus norvegicus; assay: Locomotor activity after no pretreatment in rat at high-dose region expressed as percent of saline control; format: functional
Rattus norvegicus [11] = organism: Rattus norvegicus; assay: Locomotor activity after reserpine pretreatment in rat; Not Tested; format: functional, organism-based
Rattus norvegicus [12] = assay: Effective dose against DOPA accumulation in rat brain striatal region after no pretreatment by subcutaneous administration; format: functional; settings: sc
Method in brief: (§3)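 Untreated male Sprague-Dawley rats (200-300 g) received test drug sc 65 min and NSD 1015 100 mg/kg ip 30 min before death; saline controls. Limbic or striatal DOPA measured by HPLC-electrochemical detection. ED50 is the dose giving half-maximal increase or decrease of DOPA formation, from 4-5 dose levels (n = 3-10); controls = 100%.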

Rattus norvegicus [13] = assay: Effective dose against DOPA accumulation in rat brain limbic region after reserpine pretreatment by subcutaneous administration; No significant effect at 0.5 mg/kg intraperitoneal administration; format: functional, organism-based; parameters: dose 0.5 mg/kg
Rattus norvegicus [14] = assay: Effective dose against DOPA accumulation in rat brain limbic region after no pretreatment by subcutaneous administration; format: functional; settings: sc; method in brief: as §3
Rattus norvegicus [15] = assay: Effective dose against DOPA accumulation in rat brain striatal region after reserpine pretreatment by subcutaneous administration; No significant effect at 0.5 mg/kg intraperitoneal administration; format: functional, organism-based; parameters: dose 0.5 mg/kg
Rattus norvegicus [16] = assay: Effective dose against DOPA accumulation in rat brain limbic region after reserpine pretreatment by subcutaneous administration; No significant effect of 16 mg/kg subcutaneous administration; format: functional, organism-based; parameters: dose 16 mg/kg
Rattus norvegicus [17] = assay: Effective dose against DOPA accumulation in rat brain striatal region after reserpine pretreatment by subcutaneous administration; No significant effect of 16 mg/kg subcutaneous administration; format: functional, organism-based; parameters: dose 16 mg/kg

Row | Structure (SMILES) | Accumulated counts/30 min (Rattus norvegicus [1]) | Control (Rattus norvegicus [2]) | ED50 (Rattus norvegicus [3]) [mg/kg] | ED50 (Rattus norvegicus [4]) | Control (Rattus norvegicus [5]) | ED50 (Rattus norvegicus [6]) | ED50 (Rattus norvegicus [7]) [mg/kg] | Accumulated counts/30 (Rattus norvegicus [8]) | Control (Rattus norvegicus [9]) [%] | Control (Rattus norvegicus [10]) [%] | Accumulated counts/30 min (Rattus norvegicus [11]) | ED50 (Rattus norvegicus [12]) [mg/kg] | ED50 (Rattus norvegicus [13]) | ED50 (Rattus norvegicus [14]) [mg/kg] | ED50 (Rattus norvegicus [15]) | ED50 (Rattus norvegicus [16]) | Accumulated counts/30 (Rattus norvegicus [1]) | ED50 (Rattus norvegicus [17])
1 | CCCN(CCC)[C@H]1CCc2c(OC)cccc2[C@H]1C.Cl | 8 | inactive | 1.7 | inactive | inactive | inactive | 1.8 |  |  |  |  |  |  |  |  |  |  | 
2 | CN1CCc2cccc3c2[C@H]1Cc1ccc(O)c(O)c1-3 [APOMORPHINE] |  |  | 0.06 |  |  |  | 0.07 | 361 | 52 | 277 |  |  |  |  |  |  |  | 
3 | O=C(CCCN1CCC(O)(c2ccc(Cl)cc2)CC1)c1ccc(F)cc1 [HALOPERIDOL] |  |  |  |  |  |  |  |  | 75 | 3 | inactive | 0.07 | inactive | 0.07 | inactive |  |  | 
4 | CCCN(CCC)[C@@H]1CCc2c(O)cccc2[C@@H]1C.Cl |  |  |  |  |  |  |  |  | 128 | 69 |  | 2.8 |  | 3 |  | inactive | 6 | inactive
5 | CCCN(CCC)[C@H]1CCc2c(O)cccc2[C@H]1C.Cl | 79 |  | 0.09 |  |  |  | 0.1 |  | 65 | 171 |  | 0.25 |  | 0.25 |  |  |  | 
6 | CCCN(CCC)[C@@H]1CCc2c(OC)cccc2[C@@H]1C.Cl | 4 |  |  |  |  |  |  |  | 144 | 49 |  | 3 |  | 4 |  | inactive |  | inactive
